These results are taken from ChEMBL document CHEMBL2021777 (J Med Chem, 2012).

Data set [1] in a line: Metabolic stability in human liver microsomes assessed as compound remaining at 1 uM after 1 hr. The settings on record: read-out: Stability. It is filed as ADME, Microsome. The procedure, abridged:
(§1)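 Compound at 1 μM incubated for 1 h with human or mouse liver microsomes; percent of parent remaining unchanged.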

Data set [2] is described as follows: Displacement of [3H]Muscimol from GABA(A) at 10 uM.
The target in data set [3] is Sodium-dependent dopamine transporter (Homo sapiens) (UniProt Q01959). The experiment in a line: Displacement of [3H]WIN35428 from DAT at 10 uM.
Data set [4] has as its target T1, 5-hydroxytryptamine receptor 3A (Homo sapiens) (UniProt P46098).
T1 sequence (whole entry): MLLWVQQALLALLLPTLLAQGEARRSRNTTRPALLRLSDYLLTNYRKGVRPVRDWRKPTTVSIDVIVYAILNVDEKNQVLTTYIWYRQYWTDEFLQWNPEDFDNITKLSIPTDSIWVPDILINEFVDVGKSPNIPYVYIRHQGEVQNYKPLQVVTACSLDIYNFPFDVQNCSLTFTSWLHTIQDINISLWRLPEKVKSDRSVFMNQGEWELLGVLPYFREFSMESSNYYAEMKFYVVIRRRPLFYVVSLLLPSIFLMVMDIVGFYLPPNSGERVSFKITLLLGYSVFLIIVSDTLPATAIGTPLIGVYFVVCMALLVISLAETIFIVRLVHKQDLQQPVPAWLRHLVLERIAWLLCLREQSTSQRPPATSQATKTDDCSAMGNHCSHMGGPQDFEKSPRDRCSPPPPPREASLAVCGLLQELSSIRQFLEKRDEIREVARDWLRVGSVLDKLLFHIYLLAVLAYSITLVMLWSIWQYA
The experiment in a line: Displacement of [3H]LY278584 from 5-HT3 at 10 uM.

Data set [5] addresses Mu-type opioid receptor (Homo sapiens) (UniProt P35372). As to the kind of experiment: Displacement of [3H]DAMGO from mu opioid receptor at 10 uM.
The target in data set [6] is T2, Alpha-1B adrenergic receptor (Homo sapiens) (UniProt P35368).
T2 sequence (whole entry): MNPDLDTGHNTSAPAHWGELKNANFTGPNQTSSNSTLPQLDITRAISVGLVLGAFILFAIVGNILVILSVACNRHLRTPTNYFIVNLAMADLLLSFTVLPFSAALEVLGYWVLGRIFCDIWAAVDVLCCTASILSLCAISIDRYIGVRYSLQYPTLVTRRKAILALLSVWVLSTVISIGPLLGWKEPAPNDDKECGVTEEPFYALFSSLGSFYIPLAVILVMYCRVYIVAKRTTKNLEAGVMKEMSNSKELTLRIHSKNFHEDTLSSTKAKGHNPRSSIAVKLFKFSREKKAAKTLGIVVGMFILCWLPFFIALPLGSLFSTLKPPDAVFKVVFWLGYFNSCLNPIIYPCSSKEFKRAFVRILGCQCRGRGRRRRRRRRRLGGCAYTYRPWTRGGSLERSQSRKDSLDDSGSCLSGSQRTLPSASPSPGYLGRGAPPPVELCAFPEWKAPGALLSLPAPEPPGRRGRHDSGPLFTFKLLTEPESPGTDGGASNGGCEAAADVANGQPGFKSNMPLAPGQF
The experiment in a line: Displacement of [3H]Prazosin from alpha1B adrenergic receptor at 10 uM.

For another data set, the system named is Mus musculus. The experiment in a line: Ex-vivo beta2* nAChR receptor occupancy in mouse brain at 10 mg/kg, ip administered 30 mins prior to testing. The data set is classed as functional. The settings on record: route intraperitoneal. Put shortly:
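Mice dosed at 10 mg/kg, or water, by intraperitoneal injection 30 min before brain collection (the forced-swim time point); ex vivo β2*-nAChR occupancy measured in brain.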

Data set [7] has as its target T3, Neuronal acetylcholine receptor; alpha4/beta2 (Homo sapiens, UniProt P17787+P43681). As to the kind of experiment: Agonist activity at human high sensitive and low sensitive alpha4beta2 nAChR expressed in SH-EP1 cells assessed as 86Rb+ ion efflux by flip-plate technique relative to sazetidine-A. It is filed as functional, cell-based. The procedure, abridged:
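SH-EP1-hα4β2 cells (stably transfected human α4 and β2, low passage 1−26) express mixed high- and low-sensitivity α4β2-nAChRs. Efficacy was measured by 86Rb+ flux on this mixed population. High-sensitivity efficacy was extrapolated by defining a reference agonist as 100% full agonist at the HS receptor.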

For data set [8], the target named is Kappa-type opioid receptor (Homo sapiens) (UniProt P41145). The experiment in a line: Displacement of [3H]U69593 from kappa opioid receptor at 10 uM.
Data set [9] concerns the target T4, Alpha-2B adrenergic receptor (Homo sapiens) (UniProt P18089).
T4 sequence (whole entry): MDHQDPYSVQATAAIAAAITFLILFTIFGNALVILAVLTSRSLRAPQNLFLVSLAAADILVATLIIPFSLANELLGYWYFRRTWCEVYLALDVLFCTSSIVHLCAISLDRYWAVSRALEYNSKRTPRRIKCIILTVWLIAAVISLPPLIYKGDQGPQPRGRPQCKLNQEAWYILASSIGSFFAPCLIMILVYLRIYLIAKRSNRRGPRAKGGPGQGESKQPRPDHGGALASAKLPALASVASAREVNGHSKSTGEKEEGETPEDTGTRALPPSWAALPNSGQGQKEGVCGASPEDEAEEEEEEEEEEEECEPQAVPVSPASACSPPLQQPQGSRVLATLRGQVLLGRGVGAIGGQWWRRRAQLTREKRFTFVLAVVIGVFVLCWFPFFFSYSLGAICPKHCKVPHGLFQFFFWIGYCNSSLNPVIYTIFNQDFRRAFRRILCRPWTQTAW
The experiment in a line: Displacement of [3H]Clonidine from alpha2B adrenergic receptor at 10 uM.

Data set [10] deals with Neuronal acetylcholine receptor; alpha2/beta2 (Rattus norvegicus, UniProt P12389+P12390). The experiment in a line: Displacement of [3H] epibatidine from rat alpha2beta2 nAChR by beta scintillation counting. The data set is classed as protein-complex assay.
The target of data set [11] is T3, Neuronal acetylcholine receptor; alpha4/beta2. The experiment in a line: Antagonist activity at human alpha4beta2 nAChR expressed in SH-EP1 cells assessed as inhibition of carbamylcholine induced 86Rb+ ion efflux preincubated for 10 mins prior to carbamylcholine-induction measured after 5 mins by flip-plate technique. The data set is classed as functional, cell-based. Put shortly: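 SH-EP1 human epithelial cells stably transfected with separate human α4 and β2 subunit cDNAs express a mixed population of high-sensitivity (2:3 α4:β2) and low-sensitivity (3:2) α4β2-nAChRs. Cells were kept at low passage (1−26 from frozen stocks). Function was read as 86Rb+ ion flux.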

The target in data set [12] is Neuronal acetylcholine receptor; alpha3/beta2 (Rattus norvegicus, UniProt P04757+P12390). As to the kind of experiment: Displacement of [3H] epibatidine from rat alpha3beta2 nAChR by beta scintillation counting. The data set is classed as protein-complex assay.
Data set [13] is described as follows: Metabolic stability in mouse liver microsomes assessed as compound remaining at 1 uM after 1 hr. The data set is classed as ADME, Microsome. Conditions: read-out: Stability. The procedure, abridged: as §1
Data set [14] addresses Beta-3 adrenergic receptor (Homo sapiens) (UniProt P13945). The experiment in a line: Displacement of [125I]Iodopindolol from beta3 adrenergic receptor at 10 uM.

pIC50, pKi: −log10 of the molar value.

T3 sequence (P17787 whole entry): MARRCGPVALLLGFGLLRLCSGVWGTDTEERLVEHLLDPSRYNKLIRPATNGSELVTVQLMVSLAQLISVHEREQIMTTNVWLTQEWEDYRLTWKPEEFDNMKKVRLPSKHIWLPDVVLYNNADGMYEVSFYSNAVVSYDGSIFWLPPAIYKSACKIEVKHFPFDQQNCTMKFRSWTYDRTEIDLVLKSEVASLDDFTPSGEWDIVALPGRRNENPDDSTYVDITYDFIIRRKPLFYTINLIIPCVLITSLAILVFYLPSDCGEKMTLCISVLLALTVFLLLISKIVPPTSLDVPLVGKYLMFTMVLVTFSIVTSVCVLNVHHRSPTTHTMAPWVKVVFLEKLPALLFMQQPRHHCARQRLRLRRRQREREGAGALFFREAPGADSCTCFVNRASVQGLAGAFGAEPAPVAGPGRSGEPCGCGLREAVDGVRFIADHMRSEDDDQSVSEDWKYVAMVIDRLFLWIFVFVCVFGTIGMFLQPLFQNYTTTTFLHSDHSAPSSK
T3 sequence (P43681 whole entry): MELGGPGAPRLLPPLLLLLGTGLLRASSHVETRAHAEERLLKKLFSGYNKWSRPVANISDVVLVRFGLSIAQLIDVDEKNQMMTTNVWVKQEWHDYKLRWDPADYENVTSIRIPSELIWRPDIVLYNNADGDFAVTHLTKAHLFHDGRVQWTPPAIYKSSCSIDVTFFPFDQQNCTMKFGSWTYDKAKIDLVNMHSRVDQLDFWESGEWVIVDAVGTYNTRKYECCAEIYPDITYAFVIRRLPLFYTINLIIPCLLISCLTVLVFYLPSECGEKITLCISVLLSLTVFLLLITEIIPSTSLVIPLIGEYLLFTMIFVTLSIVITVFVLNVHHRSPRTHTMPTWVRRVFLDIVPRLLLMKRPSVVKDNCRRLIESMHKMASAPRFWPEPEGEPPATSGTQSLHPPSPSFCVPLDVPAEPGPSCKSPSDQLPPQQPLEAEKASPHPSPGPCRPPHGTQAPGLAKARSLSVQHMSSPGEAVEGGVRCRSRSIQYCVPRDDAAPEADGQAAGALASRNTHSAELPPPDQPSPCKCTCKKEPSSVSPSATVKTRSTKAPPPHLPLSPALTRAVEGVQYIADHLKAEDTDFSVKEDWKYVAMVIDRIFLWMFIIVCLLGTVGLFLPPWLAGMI
Chain of Neuronal acetylcholine receptor; alpha2/beta2 (P12389 whole entry): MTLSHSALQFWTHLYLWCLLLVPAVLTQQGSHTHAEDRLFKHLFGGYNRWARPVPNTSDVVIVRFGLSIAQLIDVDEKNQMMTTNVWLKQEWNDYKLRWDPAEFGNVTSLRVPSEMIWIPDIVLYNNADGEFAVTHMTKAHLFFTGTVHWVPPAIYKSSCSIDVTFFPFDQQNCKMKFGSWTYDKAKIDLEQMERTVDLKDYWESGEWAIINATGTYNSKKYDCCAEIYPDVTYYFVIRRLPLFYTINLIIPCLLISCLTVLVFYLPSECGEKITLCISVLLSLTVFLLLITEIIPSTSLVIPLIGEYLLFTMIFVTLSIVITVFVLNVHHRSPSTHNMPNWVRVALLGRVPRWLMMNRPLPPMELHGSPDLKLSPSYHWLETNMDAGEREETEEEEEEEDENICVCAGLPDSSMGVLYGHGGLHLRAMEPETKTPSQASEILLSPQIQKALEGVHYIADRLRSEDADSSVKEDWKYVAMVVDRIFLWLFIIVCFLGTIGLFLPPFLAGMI
Chain of Neuronal acetylcholine receptor; alpha2/beta2 (P12390 whole entry): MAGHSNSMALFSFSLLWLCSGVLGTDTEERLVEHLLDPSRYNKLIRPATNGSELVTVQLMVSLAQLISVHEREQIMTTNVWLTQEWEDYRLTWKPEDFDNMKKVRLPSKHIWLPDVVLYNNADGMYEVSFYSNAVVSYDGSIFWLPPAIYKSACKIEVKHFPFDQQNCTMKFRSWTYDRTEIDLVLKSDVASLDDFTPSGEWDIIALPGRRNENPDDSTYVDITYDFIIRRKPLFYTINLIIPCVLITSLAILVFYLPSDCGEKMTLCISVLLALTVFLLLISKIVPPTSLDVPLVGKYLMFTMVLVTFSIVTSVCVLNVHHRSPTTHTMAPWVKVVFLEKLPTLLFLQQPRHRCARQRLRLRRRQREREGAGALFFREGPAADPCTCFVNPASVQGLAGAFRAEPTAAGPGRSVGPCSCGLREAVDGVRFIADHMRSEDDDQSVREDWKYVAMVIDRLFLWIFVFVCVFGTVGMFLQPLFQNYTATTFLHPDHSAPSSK
Chain of Beta-3 adrenergic receptor (Homo sapiens) (P13945 whole entry, looked up): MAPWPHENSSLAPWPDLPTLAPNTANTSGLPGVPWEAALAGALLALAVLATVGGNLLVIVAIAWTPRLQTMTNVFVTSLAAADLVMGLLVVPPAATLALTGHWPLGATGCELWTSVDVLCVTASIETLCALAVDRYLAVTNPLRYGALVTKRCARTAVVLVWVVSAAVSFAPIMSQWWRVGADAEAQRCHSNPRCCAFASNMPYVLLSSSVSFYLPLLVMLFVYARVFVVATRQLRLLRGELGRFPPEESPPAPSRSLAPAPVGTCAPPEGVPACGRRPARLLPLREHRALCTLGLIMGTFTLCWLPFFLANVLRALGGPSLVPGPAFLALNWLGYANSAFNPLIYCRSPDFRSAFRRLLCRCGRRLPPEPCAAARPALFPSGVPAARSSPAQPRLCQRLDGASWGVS
Chain of Sodium-dependent dopamine transporter (Homo sapiens) (Q01959 whole entry): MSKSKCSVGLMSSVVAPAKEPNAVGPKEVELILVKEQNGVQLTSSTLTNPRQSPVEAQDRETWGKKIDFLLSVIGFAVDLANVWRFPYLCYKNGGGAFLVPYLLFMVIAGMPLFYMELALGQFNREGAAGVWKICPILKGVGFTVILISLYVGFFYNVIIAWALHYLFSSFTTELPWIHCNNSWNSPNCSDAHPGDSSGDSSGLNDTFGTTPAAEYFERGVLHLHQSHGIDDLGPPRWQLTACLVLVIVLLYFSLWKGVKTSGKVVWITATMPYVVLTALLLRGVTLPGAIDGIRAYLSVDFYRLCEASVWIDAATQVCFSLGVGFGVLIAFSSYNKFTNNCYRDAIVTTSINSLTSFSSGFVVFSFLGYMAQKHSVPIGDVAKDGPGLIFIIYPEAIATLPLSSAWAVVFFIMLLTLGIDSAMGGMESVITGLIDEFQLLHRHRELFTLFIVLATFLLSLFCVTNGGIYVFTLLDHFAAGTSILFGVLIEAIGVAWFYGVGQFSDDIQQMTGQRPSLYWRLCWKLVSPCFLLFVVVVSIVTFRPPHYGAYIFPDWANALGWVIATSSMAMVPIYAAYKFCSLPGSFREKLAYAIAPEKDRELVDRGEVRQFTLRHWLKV
Chain of Kappa-type opioid receptor (Homo sapiens) (P41145 whole entry): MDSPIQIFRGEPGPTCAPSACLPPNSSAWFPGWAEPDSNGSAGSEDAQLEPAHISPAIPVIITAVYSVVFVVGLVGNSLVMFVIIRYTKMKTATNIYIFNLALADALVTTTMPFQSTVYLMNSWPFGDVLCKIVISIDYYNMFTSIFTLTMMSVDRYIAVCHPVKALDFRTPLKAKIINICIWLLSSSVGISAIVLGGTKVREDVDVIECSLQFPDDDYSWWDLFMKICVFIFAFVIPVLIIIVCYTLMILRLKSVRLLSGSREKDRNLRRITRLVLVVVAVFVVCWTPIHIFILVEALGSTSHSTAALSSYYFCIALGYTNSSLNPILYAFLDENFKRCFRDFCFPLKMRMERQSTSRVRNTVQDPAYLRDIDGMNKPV
Chain of Neuronal acetylcholine receptor; alpha3/beta2 (P04757 whole entry): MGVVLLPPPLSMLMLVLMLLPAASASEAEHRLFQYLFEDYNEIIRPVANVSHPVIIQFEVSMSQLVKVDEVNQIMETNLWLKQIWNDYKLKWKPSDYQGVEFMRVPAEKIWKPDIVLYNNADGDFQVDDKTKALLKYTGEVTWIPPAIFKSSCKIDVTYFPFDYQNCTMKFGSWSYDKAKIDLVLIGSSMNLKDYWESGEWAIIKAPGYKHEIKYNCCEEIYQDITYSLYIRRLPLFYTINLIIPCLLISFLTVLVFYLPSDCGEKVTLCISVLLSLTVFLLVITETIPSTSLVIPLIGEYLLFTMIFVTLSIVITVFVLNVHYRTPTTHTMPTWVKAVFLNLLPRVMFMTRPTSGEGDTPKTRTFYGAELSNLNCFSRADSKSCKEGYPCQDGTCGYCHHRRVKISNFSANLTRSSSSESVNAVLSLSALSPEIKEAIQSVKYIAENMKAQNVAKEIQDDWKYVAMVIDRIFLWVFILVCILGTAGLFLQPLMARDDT
Chain of Neuronal acetylcholine receptor; alpha3/beta2 (P12390 whole entry): as the sequence (P12390 whole entry) above
Chain of Mu-type opioid receptor (Homo sapiens) (P35372 whole entry): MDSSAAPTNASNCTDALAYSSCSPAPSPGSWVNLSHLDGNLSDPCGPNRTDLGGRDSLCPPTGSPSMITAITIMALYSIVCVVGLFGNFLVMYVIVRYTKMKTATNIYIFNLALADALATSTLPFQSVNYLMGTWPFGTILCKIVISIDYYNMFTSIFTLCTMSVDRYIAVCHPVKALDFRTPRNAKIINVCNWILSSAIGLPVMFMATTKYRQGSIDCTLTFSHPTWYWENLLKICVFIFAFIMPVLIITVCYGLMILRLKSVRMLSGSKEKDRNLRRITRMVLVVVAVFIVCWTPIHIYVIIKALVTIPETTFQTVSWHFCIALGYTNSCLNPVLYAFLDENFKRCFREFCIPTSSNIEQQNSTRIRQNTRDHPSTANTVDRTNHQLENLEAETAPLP

As to `COCC[C@H]1C[C@@H]1c1cncc(OC[C@@H]2CCN2)c1`, the remaining at 1 h, 1 µM in data set [1] and in [13] was 84% throughout. Besides, the inhibition in [2] is 2%; in data set [3] it was 21.7%; in [4], 42.4%; in data set [5], -5.6%; in [6], 8.6%; in data set [8], 7.2%. Besides, the results for the inhibition in data set [9] and in [14] were 16.4% and 25.3%, respectively. In addition, the Activity in the data set with Mus musculus is listed as 85%. Also, the Efficacy in data set [7] is 6%. The pKi in data set [10] was 10.00; in data set [12], 8.62. Besides, the pIC50 in [11] is 8.25.
Consider `CNC(=O)OCC[C@H]1C[C@@H]1c1cncc(OC[C@@H]2CCN2)c1`, for which the remaining at 1 h, 1 µM in [1] and in [13] was 98% in each case. Besides, the inhibition in data set [2] was -1.1%; in data set [3], 63%; in data set [4], 23.5%; in [5], 37.3%; in [6] it was 14.1%; in [8], 19.1%. The results for the inhibition in [9] and in data set [14] were 12.4% and 10.6%, respectively. This compound also returned an Activity in the data set on Mus musculus of 65%. Besides, the Efficacy in data set [7] was determined as 17%. For the same compound, the pKi was 9.52 in data set [10] and 8.01 in data set [12]. In [11], the pIC50 is 7.74.
In the case of `OCC[C@H]1C[C@@H]1c1cncc(OC[C@@H]2CCN2)c1`, the remaining at 1 h, 1 µM in data set [1] and in data set [13] was 80% throughout. Moreover, the inhibition in data set [2] was -2.5%; in data set [3], 43.7%; in data set [4], 38.3%; in [5] it was 0.4%; in data set [6], -4.5%; in data set [8] it was 3.7%. Further, the inhibition in data set [9] is 9.9%; in data set [14] it was 24.3%. This compound also displayed an Activity with Mus musculus of 85%. The Efficacy in [7] came out at 21%. Moreover, the pKi in data set [10] is 10.00; in [12] it was 8.52. Besides, in data set [11], the pIC50 was 8.03.
